Bioassay records: PubChem BioAssay, Johns Hopkins Ion Channel Center
This is a sample that favours compounds with a hit; in the whole collection about 3.1% have one here.
KCNQ1 act = potentiators or activators of KCNQ1 channel, primary screen, cell-based, thallium flux, high-throughput; AID 2648, 2010; 310,000 tested, 0.35% active; Potassium voltage-gated channel subfamily KQT member 1 (Homo sapiens), P51787; CHO-K1 KCNQ1, thallium flux FluxOR fluorescence; active compounds read high; B-score at 10 µM;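 active = fluorescence ratio B-score, a plate-corrected score, at least three library SD, with initial intensity B-score within 5 SD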
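Doses: Single concentration per compound, DMSO matched to controls | Test system: KCNQ1-transfected CHO-K1 cells | Timing: 90 min dye loading and 20 min compound exposure, both at room temperature | Measured by: Kinetic FluxOR thallium fluorescence, 10-s 1-Hz baseline, 110-s post-stimulus read | Medium: Assay buffer with matched DMSO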
KCNK3 block = human KCNK3 channel inhibitors, primary screen, CHO cells, FluxOR thallium flux, B-score; Potassium channel subfamily K member 3 (Homo sapiens), O14649; FluxOR fluorescence; active compounds read low; B-score at 10 µM; 340,000 tested, 0.84% active; AID 602410, 2012;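 active = B-score under library mean minus 4 SD, starting fluorescence ratio at most library mean plus 5 SD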;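 also: more negative B-score means stronger inhibition of thallium flux through KCNK3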
KCNK9 inh = KCNK9 potassium channel inhibitors, primary screen, HEK293 cells, thallium flux | AID 488922, 2010 | B-score at 10 µM | FluxOR thallium flux fluorescence; active compounds read low | 310,000 tested, 1.2% active | Potassium channel subfamily K member 9 (Homo sapiens), Q9NPC2;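 active = ratio B-score over 3 SD below the library mean, with starting fluorescence within 5 SD of its mean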;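 also: negative B-score means less thallium flux so channel inhibition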
hERG protect = hERG rescue from dofetilide block, primary screen, cell-based, CHO-hERG, FluxOR thallium flux, dofetilide IC70. AID 1511, 2009. dofetilide IC70 present. 310,000 tested, 0.51% active. activation (rescue from dofetilide block), less the hit threshold, % at 10 µM;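 active = activation above the mean of controls blocked by dofetilide plus 5 SD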;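 also: thallium influx through hERG after potassium depolarization seen as dye fluorescence rise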
KCNQ1 block = inhibitors of human KCNQ1 channel, primary screen, cell-based, thallium flux, high-throughput | CHO-K1 KCNQ1, FluxOR thallium flux fluorescence; active compounds read high | B-score at 10 µM | 310,000 tested, 1.3% active | AID 2642, 2010;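 active = compounds whose thallium flux B-score, printed positive for inhibition, exceeds three library SD while starting fluorescence stays within three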;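 also: channel opened by potassium depolarization with thallium stimulus after 20 min compound exposure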
KCNQ1 block val = KCNQ1 potassium channel inhibitors, confirmation, cell-based, Tl flux, duplicate. shares compounds with KCNQ1 block. inhibition, % at 10 µM. 1,600 tested, 93% active. KCNQ1 cell line, FluxOR thallium flux fluorescence;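 active = primary screen active, with duplicate mean exceeding buffer control mean plus 3 SD of buffer wells, cut at about 28% in these data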;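 also: 0% = buffer control ratio and 100% = XE991 inhibitor control ratio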
CHO Tl flux = thallium flux effects in parental CHO cells, counter-screen for KCNQ1 inhibitor project, cell-based, Tl flux | shares compounds with KCNQ1 block | parental CHO-K1, FluxOR thallium flux fluorescence ratio; active compounds read low; zero means no signal rise above baseline | fluorescence ratio (Tl flux) at 10 µM | 1,600 tested, 21% active | AID 588366, 2011;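 active = mean of duplicate thallium-flux fluorescence ratios in parental host cells more than 5 SD below the buffer control mean, cut at about 0.38 in these data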;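 also: ratio is peak minus minimum fluorescence divided by baseline fluorescence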
KCNQ1 ephys val = KCNQ1 channel inhibitors, confirmation, orthogonal assay, cell-based, automated electrophysiology. shares compounds with KCNQ1 block. calls only at 10 µM. KCNQ1-CHO cells, automated patch clamp current. 490 tested, 20% active;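 active = KCNQ1 current drop exceeding 3 SD of negative control wells, seen in both duplicate runs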;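 also: steady state current during a 2 s step from -80 to +40 mV; negative values mean current inhibition and positive values mean potentiation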
KCNQ2 spec = KCNQ2 channel inhibition, selectivity assay for KCNQ1 inhibitor project, cell-based. shares compounds with KCNQ1 block. KCNQ2 cells, FluxOR thallium flux fluorescence. inhibition, % at 10 µM. 1,600 tested, 71% active. AID 651746, 2012;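 active = mean percent inhibition of the KCNQ2 thallium signal more than 5 SD above the buffer-only control wells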;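 also: KCNQ2 expressed in CHO cells; 0% = buffer control wells and 100% = XE-991 inhibitor control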
KCNQ1-KCNE1 inh = KCNQ1/KCNE1 channel inhibition, selectivity assay for KCNQ1 inhibitor project, CHO-K1 cells, thallium flux, FluxOR; FluxOR thallium flux fluorescence; shares compounds with KCNQ1 block; 1,600 tested, 77% active; inhibition, % at 10 µM;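 active = mean percent inhibition of duplicate wells above the buffer-only control mean plus 3 SD of those controls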;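 also: 0% = buffer only wells and 100% = XE-991 inhibitor control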
Target sequence (P51787 whole entry, looked up): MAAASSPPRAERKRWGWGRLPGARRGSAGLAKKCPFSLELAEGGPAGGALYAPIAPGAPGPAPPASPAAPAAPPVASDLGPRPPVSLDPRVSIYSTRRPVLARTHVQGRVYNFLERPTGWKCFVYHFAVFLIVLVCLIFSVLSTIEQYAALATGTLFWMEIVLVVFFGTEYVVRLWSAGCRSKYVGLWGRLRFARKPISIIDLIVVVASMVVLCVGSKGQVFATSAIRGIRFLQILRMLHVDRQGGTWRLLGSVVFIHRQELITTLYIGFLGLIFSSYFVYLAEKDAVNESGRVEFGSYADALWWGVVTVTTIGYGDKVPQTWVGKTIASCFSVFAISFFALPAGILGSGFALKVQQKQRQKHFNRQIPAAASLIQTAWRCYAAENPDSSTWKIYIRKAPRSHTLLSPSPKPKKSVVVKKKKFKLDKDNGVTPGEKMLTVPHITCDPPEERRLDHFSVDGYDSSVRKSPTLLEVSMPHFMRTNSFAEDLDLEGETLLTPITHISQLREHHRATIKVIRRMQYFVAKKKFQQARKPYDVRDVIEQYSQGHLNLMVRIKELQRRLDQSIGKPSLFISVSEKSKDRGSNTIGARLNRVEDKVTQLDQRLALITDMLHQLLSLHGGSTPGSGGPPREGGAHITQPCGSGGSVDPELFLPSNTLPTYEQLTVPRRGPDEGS
* hit, by the source's call; i = inactive; / = no result given; + = active, no number.

SMILES	KCNQ1 act	KCNK3 block	KCNK9 inh	hERG protect	KCNQ1 block	KCNQ1 block val	CHO Tl flux	KCNQ2 spec	KCNQ1-KCNE1 inh	others
Cc1ccc(CCNC(=O)C2CCN(S(=O)(=O)c3ccc4nc5c(c(C(=O)O)c4c3)CCCC5)CC2)cc1	i	i	i	-8.3	i	/	/	/	/
CCc1ccc(NS(=O)(=O)c2c(C(=O)N3CCOCC3)c(C)n(C)c2C)cc1	i	i	i	-8.1	i	/	/	/	/
Cc1ccc(-c2nnc(N3CCC(C)CC3)c3ccccc23)cc1C	i	i	i	-34.2	12*	164.0*	0.311*	113.7%*	+
Cc1nnc(NC(=O)C2CCN(S(=O)(=O)c3cc([N+](=O)[O-])ccc3Cl)CC2)o1	/	i	/	/	/	/	/	/	/
CC(=O)C1=C(C)OC(N)=C(C#N)C1c1cccc2ccccc12 (configuration not stated)	i	i	i	-14.1	i	/	/	/	/
C=CCN1C(=O)c2ccccc2NC1c1cc(Br)cs1 (configuration not stated)	i	i	i	-11.6	i	/	/	/	/
CN1/C(=C\C(=O)Nc2ccc(Cl)cc2)C(C)(C)c2ccccc21	i	i	-7.15*	-24.0	10*	99.0*	0.487	116.0%*	47.5%*	KCNQ1 ephys val=i
O=C(COc1ccc(S(=O)(=O)N2CCCC2)cc1)NCc1ccccn1	i	i	i	-11.1	i	/	/	/	/
COc1cccc(NC(=O)Nc2ccc(C)c(Cl)c2)c1	i	i	i	-8.6	6*	76.5*	0.522	i	i
COc1ccc2cc(C(c3nnnn3C(C)(C)C)N3CCSCC3)c(=O)[nH]c2c1 (configuration not stated)	i	i	i	-8.3	i	/	/	/	/
Cc1ccc(NC(=O)Nc2ccc(F)cc2)cc1Cl	i	i	i	-6.8	10*	69.5*	0.446	61.3%*	i
Oc1ccc(N2CCN(c3ncnc4sc(-c5ccccc5)cc34)CC2)cc1	i	i	i	-6.0	i	/	/	/	/
O=C(CNCCC1=CCCCC1)Nc1ccccc1N1CCCCC1	i	i	i	-18.7	8*	132.0*	0.371*	110.3%*	179.0%*
O=C(CCc1ccccc1)Nc1cc(Cl)ccc1O	i	i	i	-8.0	9*	63.0*	0.468	i	89.5%*
Cc1ccc(C)c(NC(=O)C(=O)NCCc2c[nH]c3ccccc23)c1	i	i	i	-11.2	i	/	/	/	/
Cc1ccc(SCCN2CCN(C)CC2)cc1	i	i	i	-6.9	i	/	/	/	/
CCOc1nc(Nc2ccc(OC)c(Cl)c2)nc(N2CCN(c3ccc(OC)cc3)CC2)n1	i	i	i	-11.0	7*	113.5*	0.483	79.0%*	143.5%*	KCNQ1 ephys val=i
CSc1cccc(CN2CCCC(CO)(Cc3cccc(Cl)c3)C2)c1 (configuration not stated)	i	i	i	-18.1	7*	56.0*	0.41	100.7%*	86.5%*
CN(C(=O)COC(=O)c1ccccc1C(=O)c1ccccc1)c1ccccc1	/	i	/	/	/	/	/	/	/
Cc1ccc(-c2nnn(C(C)C(=O)N3c4ccccc4CCc4ccccc43)n2)cc1 (configuration not stated)	i	i	i	-5.5	6*	135.0*	0.422	92.0%*	162.5%*	KCNQ1 ephys val=i
N#Cc1cc2c(nc1SCC1COc3ccccc3O1)CCC2 (configuration not stated)	i	i	i	-5.3	8*	105.5*	0.395	98.7%*	124.0%*
Cc1cc(C)nc(NC(=O)c2ccc(COc3ccccc3Cl)cc2)c1	i	i	i	-6.2	8*	103.0*	0.447	106.0%*	123.0%*	KCNQ1 ephys val=i
O=C(Nc1cccc(Cl)c1)N1CCSc2cc(Cl)ccc21	i	i	i	-17.2	9*	119.0*	0.451	111.3%*	68.5%*
COc1ccc(N2CCc3c(C)nc4c(OC)cc(OC)cc4c32)cc1	i	-10.2*	i	-32.0	6*	0.0	0.506	i	i
Cc1nc(N2CCN(c3ccccn3)CC2)c2c(C)c(C(=O)Nc3ccc(Br)cc3C)sc2n1	i	i	i	-12.8	7*	82.5*	0.446	98.0%*	103.5%*
SMILES	KCNQ1 act	KCNK3 block	KCNK9 inh	hERG protect	KCNQ1 block	KCNQ1 block val	CHO Tl flux	KCNQ2 spec	KCNQ1-KCNE1 inh	others
Cc1ccc(S(=O)(=O)N2CCC(N3CCC(C)CC3)CC2)cc1	i	i	i	-6.6	i	/	/	/	/
CCOC(=O)c1c(C)[nH]c(C)c1C(=O)CSc1nc2ccccc2c(=O)n1-c1ccc(C)cc1	i	i	i	-7.6	6*	58.0*	0.495	i	58.5%*
O=[N+]([O-])c1cc(-c2nnc(Nc3ccccc3)c3ccccc23)ccc1N1CCOCC1	i	i	i	-3.3	i	/	/	/	/
O=C(NCCCN1CCOCC1)c1ccc(/C=C2\Oc3ccccc3N(Cc3ccccc3F)C2=O)cc1	i	i	i	-12.4	i	/	/	/	/
Cc1nc2ccc(S(=O)(=O)Nc3cc(-c4nc5cccnc5s4)ccc3C)cc2s1	i	i	i	-17.2	i	/	/	/	/
O=c1cc(-c2ccccc2Cl)oc2ccc([N+](=O)[O-])c(O)c12	i	i	i	-5.8	i	/	/	/	/
